SIAE primary = blocks human sialic acid acetylesterase; Q9HAT2; inhibition, % at 9.66 µM; hit rate 0.69% among 370,000; SIAE FP-Rh probe binding, fluorescence polarization;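 active = inhibition above a cutoff: mean of compounds within the control limits plus 3 SD of those, cut at about 17% in these data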;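 also: 0% = plate median of compound wells and 100% = probe without SIAE protein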
Target sequence (Q9HAT2 whole entry, looked up): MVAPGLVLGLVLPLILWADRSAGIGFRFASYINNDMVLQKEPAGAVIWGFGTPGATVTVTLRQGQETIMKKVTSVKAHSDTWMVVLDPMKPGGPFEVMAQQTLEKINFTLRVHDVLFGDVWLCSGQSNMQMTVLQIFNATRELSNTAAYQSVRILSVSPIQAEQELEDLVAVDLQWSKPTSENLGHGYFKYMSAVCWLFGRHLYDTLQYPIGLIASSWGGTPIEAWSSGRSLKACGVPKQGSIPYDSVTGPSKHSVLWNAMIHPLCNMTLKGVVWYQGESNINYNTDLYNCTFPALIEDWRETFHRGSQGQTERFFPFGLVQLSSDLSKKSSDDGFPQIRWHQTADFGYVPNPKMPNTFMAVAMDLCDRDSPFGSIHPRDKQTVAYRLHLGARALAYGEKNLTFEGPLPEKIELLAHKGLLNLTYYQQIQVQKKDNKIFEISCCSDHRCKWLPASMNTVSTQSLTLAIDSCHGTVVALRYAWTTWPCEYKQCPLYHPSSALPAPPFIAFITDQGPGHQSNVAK
HTRA1 inh = inhibitors of human serine peptidase HTRA1; Q92743; recombinant HTRA1, FP-rhodamine activity-based probe, fluorescence polarization; hit rate 0.5% among 340,000; AID 504803; inhibition, % at 5.96 µM; in the data active = inhibition above about 36%;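 also: 0% = enzyme with DMSO and 100% = wells lacking enzyme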
rCAG RNA binder = r(CAG) repeat RNA binding; TO-PRO-1 dye displacement fluorescence; inhibition, % at 3 µM; hit rate 1.3% among 370,000; AID 651821;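 active = inhibition above the plate cutoff, the mean of all test compounds on that plate plus 3 SD, cut at about 35% in these data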;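 also: 0% = DMSO alone and 100% = 100 µM mitoxantrone as full dye displacement; higher means more dye released from RNA so lower well fluorescence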
TCR CD3 inh = blocks the human TCR-CD3 interaction; TAMRA-labeled TCR probe fluorescence, biochemical; inhibition, % at 9.4 µM; hit rate 0.37% among 360,000; AID 651800; in the data active = inhibition above about 19%;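 also: recombinant mutant TCR 2C K166C tagged with TAMRA read by polarization; 0% = receptor in buffer alone and 100% = receptor with positive control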
PRMT1 FP inh = PRMT1 (human) inhibition, primary screen | Q99873 | recombinant PRMT1, activity-based probe fluorescence polarization | inhibition, % at 2.79 µM | hit rate 1.3% among 370,000 | AID 652257;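 active = inhibition above about 21% made by adding two undisclosed values, limit read from the data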
mABHD4 FP = ABHD4 (mouse) inhibition, primary FP screen | purified mABHD4, FP-Rh probe fluorescence polarization | inhibition, % at 8.92 µM | hit rate 0.54% among 370,000 | AID 720543;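 active = inhibition exceeding the mean over every tested compound plus 3 SD, cut at about 30% in these data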;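 also: 0% = plate median of compound wells and 100% = S159A mutant with DMSO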
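Test system: mouse ABHD4 enzyme, wild type. Reagent: FP-Rh fluorescent activity-based probe, added after compound pre-incubation. Timing: pre-incubation 45 min, probe exposure 60 min, at 25 °C. Technique: FP readout, ex 525 nm / em 598 nm. Benchmarks: high control S159A mutant with DMSO, low control median of compound wells.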
HTRA1 conf = confirmation of human HTRA1 inhibitors; shares compounds with HTRA1 inh; recombinant HTRA1, FP-rhodamine activity-based probe, fluorescence polarization; inhibition, % at 5.96 µM; hit rate 66% among 1,600;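 active = mean inhibition over three repeats above a set limit taken from the earlier primary screen, cut at about 37% in these data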;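 also: 0% = HTRA1 with DMSO and 100% = wells lacking HTRA1; inhibitors block probe binding so polarization drops and inhibition rises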
* hit, by the source's call; / = no result given. Only some compounds are listed: those with a hit (about 3.5% of all), similar ones and a draw of the others.

SMILES	SIAE primary	HTRA1 inh	rCAG RNA binder	TCR CD3 inh	PRMT1 FP inh	mABHD4 FP	others
O=C(Oc1c(CN2CCOCC2)cc(Cl)c2cccnc12)c1ccccc1Br	-3	39*	-1	-9	5	3	HTRA1 conf=27
COc1ccc(C2C(C(=O)Nc3ccc(C)c(C)c3)CCC(=O)N2c2ccc(OC)cc2)cc1 (stereo not drawn)	4	/	1	/	-2	-2
O=C(/C=C/c1ccccc1Cl)c1ccccc(=O)c1O	9	44*	20	8	10	25	HTRA1 conf=46*
Nc1ccc(N2CCCCC2)cc1N1CCCCC1	6	51*	11	0	6	23	HTRA1 conf=59*
Oc1c(CN2CCN(c3ccccc3)CC2)cc(Br)c2cccnc12	6	56*	1	6	0	15	HTRA1 conf=44*
Oc1cccc2ccc(/C=C/c3ccccc3Cl)nc12	-1	46*	13	-1	-2	1	HTRA1 conf=57*
CCOC(=O)[C@@H]1CSCCS(=O)(=O)N1Cc1ccccc1	-7	/	1	/	2	2
COc1ccc(CNc2ncnc3c2[nH]c2ccccc23)cc1	14	/	4	-2	-3	14
CCN(CC)c1ccc(/C=C2\C(=O)N(c3nnc(C)c(=O)[nH]3)N=C2C)cc1	-13	62*	1	16	3	5	HTRA1 conf=79*
Cc1cc(NC(=O)CSc2nc3ccsc3c(=O)n2Cc2ccccn2)n[nH]1	12	7	-2	-2	18	7
COC(=O)[C@]12C[C@H](CC(=O)NCc3cccc(C(F)(F)F)c3)C(=O)N(CCC3=CCCCC3)C1=C[C@H](C1CCCC1)O[C@@H]2C	-4	/	3	/	5	0
O=C(N1CCCCC1)N1CCN(S(=O)(=O)c2cccc([N+](=O)[O-])c2)CC1	5	2	-2	5	1	3
O=C(Nc1ccc(S(=O)(=O)Nc2nccs2)cc1)c1ccc(F)cc1	-5	-10	8	-5	3	-15
Cc1ccccc1Oc1ccc(NC(=O)C2CC=CCC2C(=O)O)cc1 (stereo not drawn)	-1	4	3	-3	0	12
c1ccc(Cn2c(SC3CCCCC3)nnc2-c2cccnc2)cc1	-4	/	-2	/	2	8
COc1ccc(Cl)cc1NC(=O)CSc1nnc(Cc2ccc(C)cc2)c(=O)[nH]1	-12	-49	75*	1	24*	-27
CCOc1cc(-c2cc(-c3ccc(C)o3)nc(N)c2C#N)ccc1O	-9	-20	8	2	1	-16
CCNC(=S)N/N=C/c1cn(Cc2ccc(F)cc2)c2ccccc12	9	3	8	1	0	3
NC(=O)CC(NC(=O)c1ccccc1)c1ccc(N2CCN(c3ccccc3)CC2)c([N+](=O)[O-])c1 (stereo not drawn)	-6	12	-2	-2	-1	-3
O=C(OCC#CCSc1nnc(-c2cccc3ccccc23)o1)c1ccccc1F	-3	/	/	/	1	-4
CCC[C@H]1[C@@H](O)CC[C@@]23CCCN2C(=O)CCC[C@@H]13	-4	/	/	/	4	-5
Cc1ccc(Nc2c(-c3ccccn3)nc3cc(C)ccn23)cc1	8	44*	-1	4	-5	10	HTRA1 conf=61*
FC(F)(F)c1cnc(NNC(=S)Nc2ccccc2)c(Cl)c1	7	47*	6	-3	-2	11	HTRA1 conf=30
Cc1ccccc1-c1ccc(Nc2ccc(N3CCOCC3)cc2)nn1	/	45*	/	/	/	/	HTRA1 conf=54*
O=C(Nc1ccc(F)cc1)OCCN1C(=O)CCC12CCC(c1ccc(Cl)cc1)CC2 (stereo not drawn)	9	/	1	/	-3	-2
SMILES	SIAE primary	HTRA1 inh	rCAG RNA binder	TCR CD3 inh	PRMT1 FP inh	mABHD4 FP	others
CCc1ccc2[nH]c(=O)c(C3C(C#N)=C(N)Oc4c3ccc3cccnc43)cc2c1 (stereo not drawn)	9	82*	18	14	2	17	HTRA1 conf=14
O=C1C(Nc2ccccc2)=C/C(=N/S(=O)(=O)c2cccs2)c2ccccc21	/	63*	/	/	/	/	HTRA1 conf=62*
O=C(Cc1csc2ccccc12)NCC1CC1	-5	/	1	2	2	6
COc1cccc2c(N/N=C/c3ccc(O)c(O)c3)cc(C)nc12	-3	47*	2	5	3	15	HTRA1 conf=77*
COc1ccc2sc(-c3ccc(N(C)C)cc3)c(C#CCCO)c2c1	3	37*	15	0	4	19	HTRA1 conf=25
Cc1ccc(Nc2c([N+](=O)[O-])ccc3c2=NC2(CCCCC2)N=3)cc1	17	37*	1	-11	5	15	HTRA1 conf=75*
Cc1ccc(C(c2cc(Cl)c3cccnc3c2O)N2CCN(C)CC2)cc1 (stereo not drawn)	/	57*	/	/	/	/	HTRA1 conf=70*
Cc1ccc(N=Cc2cc(Cc3ccccc3Cl)cc([N+](=O)[O-])c2O)c(O)c1	/	71*	/	/	/	/	HTRA1 conf=65*
CSc1ccccc1NC(=O)CSCc1nc2sc(C)c(C)c2c(=O)[nH]1	-2	-7	3	-7	7	1
CC(C)C(=O)N1CC[C@H]2[C@H](CCCN2Cc2cc(F)cc(F)c2)C1	3	/	-2	/	0	-3
N=C(N)c1ccc(N=Nc2c(O)ccc3c2[nH]c2ccccc23)cc1	9	85*	26	-2	4	47*	HTRA1 conf=61*
COc1ccc([C@H]2OC(=O)C[C@@H]2C(=O)N2CCN(c3ccccc3F)CC2)cc1OC	0	/	2	/	2	2
Cc1ccccc1C1C(C#N)=C2N=C(N)c3c(sc4c3CCCCC4)N2C2=C1C(=O)CCC2 (stereo not drawn)	/	50*	/	/	/	/	HTRA1 conf=27
CN1CCN(c2ccc(S(=O)(=O)N3CCCCC3)cn2)CC1	4	4	-6	-7	-1	-8
NS(=O)(=O)c1ccc(NC(=O)CSc2nc3ccccc3c(=O)n2-c2ccc(Br)cc2)cc1	-22	/	23	/	3	-34
O=S(=O)(Nc1cc(Cl)ccc1-n1cncn1)c1ccccc1Cl	-2	2	14	-5	1	-2
CC(C)c1ccc(NC(=O)Nc2cc3sccc3n2C)cc1	-3	47*	19	3	10	18	HTRA1 conf=9
COC(=O)[C@]12C[C@H](CC(=O)NCc3ccccc3)C(=O)N(Cc3ccc(Cl)cc3Cl)C1=C[C@H](C1CCCC1)O[C@@H]2C	-6	/	5	/	1	-7
CCOC(=O)N1CCN(S(=O)(=O)c2ccc(C(=O)N(CCN(CC)CC)c3nc4c(C)cccc4s3)cc2)CC1	14	-31	-1	-4	-2	7

Assay outcomes: PubChem, The Scripps Research Institute Molecular Screening Center
